# Screens: PubChem, several laboratories
# STAT3 activator = IL-6 driven STAT3 reporter potentiators, primary screen, U3A cells, luciferase, luminescence, MLSCN library | IL-6 STAT3-luciferase reporter; 100% = signal with IL-6 EC80 alone | activation (% of control), % at 5.6 µM | 0.91% of 190,000 active;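 active means activation above the screen-wide mean of compound activation plus 3 SD, cut at about 130% in these data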
#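 Detection: reporter luminescence signal / Assay system: STAT1-lacking human U3A cells, STAT3 luciferase reporter / Incubation: compound pre-incubation 1 h before IL-6, then 6 h stimulation at 37 °C / Control set: IL-6-only high control / Read-out: % activation relative to IL-6 control / Probe or stimulus: Interleukin-6, 33 ng/mL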
# STAT1 act = STAT1 signaling activators, primary screen, cell-based, HTS, luciferase reporter; AID 932, 2007; 2.6% of 200,000 active; activation (% of control), % at 5.5 µM; NIH 3T3 STAT1-luciferase reporter, IFN-gamma, luminescence; 100% = IFN-gamma alone, no compound;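 active means activation above the screen-wide mean activation plus 3 SD, cut at about 130% in these data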
# APP 5'UTR act = activators of APP 5'UTR luciferase reporter, primary screen, SH-SY5Y cells | activation, % at 2 µM | AID 1276, 2008 | 1% of 190,000 active | SH-SY5Y APP 5'UTR luciferase reporter, luminescence; zero percent = DMSO vehicle wells;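 active means activation above a set limit, based on mean plus 3 SD of controls, cut at about 140% in these data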
# NF-kB neuron act = activators of NF-kB expression in neurons, primary screen, cell-based, HTS. AID 1239, 2008. 1.6% of 190,000 active. fold change at 12.5 µM. human neuronal cells, NF-kB reporter expression; active compounds read high; in the data active means fold change above about 3.3
# STAT1 blocker = STAT1 signaling inhibitors, primary screen, cell-based, HTS, luciferase reporter; NIH 3T3 STAT1-luciferase reporter, IFN-gamma, luminescence; inhibition, % at 5.5 µM; 0.35% of 200,000 active; AID 920, 2007;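 active means inhibition above a set limit, the mean inhibition across all tested compounds plus 3 SD, cut at about 34% in these data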
# STAT3 blocker = IL-6 driven STAT3 reporter inhibitors, primary screen, U3A cells, luciferase, luminescence, MLSCN library | IL-6 STAT3-luciferase reporter; host cell line lacks STAT1 | AID 862, 2007 | inhibition, % at 5.5 µM | 0.89% of 190,000 active;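 active means inhibition above the mean inhibition across all screened compounds plus 3 SD, cut at about 44% in these data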
# Hits are given with their value; – = inactive; · = no result given. Most compounds without a hit are left out; they make up all but 5.1% or so of the library.
SMILES,STAT3 activator,STAT1 act,APP 5'UTR act,NF-kB neuron act,STAT1 blocker,STAT3 blocker
Cc1ccc(/C=N\Nc2nc3ccc(Cl)cc3[nH]2)o1,–,136.3,–,3.73,–,–
O=C(O)CC(NC(=O)C12CC3CC(CC(C3)C1)C2)c1ccc(OC2CCCC2)cc1 (configuration not stated),–,–,–,–,–,–
COc1ccc(OC)c(-c2csc(N(CC3CCCO3)C(=O)C3CCCCC3)n2)c1 (configuration not stated),–,–,–,–,–,–
Cc1nc(SCC(=O)c2ccc(F)cc2)c([N+](=O)[O-])[nH]1,–,–,–,–,–,–
Cc1c(C=O)c2ccccc2n1CC(=O)NC(C)c1ccccc1 (configuration not stated),–,–,–,–,–,–
O=C1c2ccccc2CN1CCSC(=S)N1CCSCC1,–,134,–,–,–,–
COc1ccc(C)cc1NC(=O)c1cc2c(s1)CCC2,–,–,–,–,–,–
CSc1n[nH]c(NCc2ccc(C)cc2)n1,–,–,–,–,–,–
c1ccc(OCCSc2nnnn2C2CCCCC2)cc1,–,133,142,·,–,–
CC(C)(C)NC(=O)NC(=O)COc1ccccc1C#N,–,140,187,–,–,–
CCS/C(N)=N/N=C/c1cc(C)ccc1O,–,132,160,13,–,–
CN1C(=O)CSc2ccc(NC(=O)N3CCc4ccccc43)cc21,–,–,–,–,–,–
CC(C)=CCC(C)(C)/C=N/NC(N)=O,·,·,–,·,·,·
Cc1ccc(/C([O-])=C(/C(=S)NCCN2CCOCC2)[n+]2ccccc2)cc1[N+](=O)[O-],–,–,–,–,–,–
Clc1nc(CN2CCOCC2)nc2sc3c(c12)CCC3,–,–,–,–,–,–
O=C(O)CCC(=O)Nc1ccc(/C=C/C(=O)C2CC2)cc1,–,–,–,–,–,–
CCOc1ccc(NC(=O)c2oc3ccccc3c2NC(=O)CC)cc1,–,–,–,5.1,–,–
CCc1nc(C)cn1S(=O)(=O)c1cc(C)c(OC)cc1C,–,–,–,–,–,–
CSc1nsc(SCC(=O)Nc2nc3ccc(C)cc3s2)n1,–,–,–,–,–,–
O=[N+]([O-])c1cccc(-c2ccc(SCc3ccccn3)nn2)c1,–,135.2,–,–,–,–
CCc1ccc(CNC(=O)C(=O)NCC2CCCO2)cc1 (configuration not stated),–,–,–,–,–,–
COc1ccc(NC(=O)c2cccc(F)c2)cc1Cl,–,130,–,–,–,–
O=C(NN1CCCCC1)c1cccc(COc2ccc(Cl)cc2)c1,–,130,–,–,–,–
O=C(CSc1nccn1-c1ncc(C(F)(F)F)cc1Cl)c1ccc(Cl)cc1,197,133,–,–,–,–
COc1cc(-c2nnc(COC(=O)CSc3cc(C)c4ccccc4n3)o2)cc(OC)c1OC,–,–,–,–,–,–
SMILES,STAT3 activator,STAT1 act,APP 5'UTR act,NF-kB neuron act,STAT1 blocker,STAT3 blocker
COc1ccc(-c2cc(=Nc3ccc(C(=O)O)cc3)c3cc(C)ccc3o2)cc1,–,–,209,–,–,–
S=C(N=Nc1ccccc1)NNc1ccccc1,–,–,–,3.73,–,–
CN1CCN(c2ccc(-c3ccc4ccccc4n3)cc2)CC1,–,–,–,–,95,112
Cc1oc(CC(C)C)c(CN)c1C(=O)O,–,–,–,–,–,–
CN(c1ccccc1C(=O)Nc1ccc2c(c1)OCO2)S(C)(=O)=O,–,–,–,–,–,–
O=C(Nc1nnc(Cc2ccc(Cl)cc2)s1)C1CCCO1 (configuration not stated),–,–,–,–,–,–
COc1ccc(C2C(C(=O)c3ccco3)=C(O)C(=O)N2c2nnc(C)s2)cc1 (configuration not stated),–,–,–,–,–,–
O=C(NCCO)C1COc2ccccc2O1 (configuration not stated),–,–,–,·,–,–
O=C(Cc1csc(Nc2nc(=S)[nH]c3ccccc23)n1)NCc1ccccc1Cl,–,–,–,–,–,–
C=CCn1c(SCC(=O)Nc2ccc(-c3nc4ccc(C)cc4s3)cc2)nnc1-c1ccncc1,–,130.2,160.5,–,–,–
C=CCn1c(C(C)NC(=O)c2cccc(C)c2)n[nH]c1=S (configuration not stated),–,–,–,3.3,–,–
